# Screens (PubChem)
# A selection: hits, their analogues and other compounds. The true share with any hit is near 2.1%.
# AF4-AF9 inh: blocks AF4 peptide binding to human AF9. actives 0.47% (n = 350,000). AlphaScreen, biotin-AF4 peptide binding to FLAG-AF9. P42568. inhibition, % at 10 µM;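 active = every replicate reaching a set inhibition limit, whatever the replicate mean, cut at about 25% in these data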;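 also: 0% = plate neutral control median and 100% = total signal loss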
# Target sequence (P42568 whole entry, looked up): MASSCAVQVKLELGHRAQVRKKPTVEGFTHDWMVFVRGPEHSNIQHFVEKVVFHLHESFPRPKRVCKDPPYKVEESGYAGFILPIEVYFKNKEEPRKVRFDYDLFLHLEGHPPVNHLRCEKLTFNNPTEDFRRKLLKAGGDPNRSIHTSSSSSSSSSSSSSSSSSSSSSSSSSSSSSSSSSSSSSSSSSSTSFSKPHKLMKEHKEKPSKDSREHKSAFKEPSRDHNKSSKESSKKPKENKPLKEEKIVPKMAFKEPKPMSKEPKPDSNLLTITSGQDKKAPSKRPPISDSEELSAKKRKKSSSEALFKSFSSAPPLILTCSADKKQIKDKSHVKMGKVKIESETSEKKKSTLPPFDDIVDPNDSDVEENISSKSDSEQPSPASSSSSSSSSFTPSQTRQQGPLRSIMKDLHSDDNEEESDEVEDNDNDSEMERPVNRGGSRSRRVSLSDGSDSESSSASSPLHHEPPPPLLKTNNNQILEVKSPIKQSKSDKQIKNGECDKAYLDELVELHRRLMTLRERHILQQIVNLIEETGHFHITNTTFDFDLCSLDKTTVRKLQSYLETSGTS
# PDI inh: PDI (human) enzyme inhibition; actives 0.052% (n = 350,000); inhibition, % at 10 µM; PDI insulin aggregation turbidity, A650, 90 min; AID 588391; P07237;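 active = mean inhibition across replicates of 30% or more, whatever share of single replicates reach that level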
# ARNT TACC3 PPI: disrupts binding between human ARNT and TACC3. AlphaScreen His-ARNT PAS-B/GST-TACC3 binding, luminescence; TACC3 fragment carries E629A point mutation. Q9Y6A5. actives 0.66% (n = 390,000). inhibition, % at 9.99 µM;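 active = mean inhibition of replicates at least 50% and at least half of replicates each reaching 50%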;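 also: 0% = complete ARNT plus TACC3 wells and 100% = ARNT alone without TACC3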
# ERp5 block: ERp5 (human) disulfide isomerase inhibition | Q15084 | ERp5 insulin aggregation, absorbance 650 nm, 90 min | inhibition, % at 9.99 µM | actives 0.05% (n = 350,000);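 active = mean replicate inhibition above about 25%, with every replicate also reaching it, limit read from the data, passing the limit was not always enough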
# FGF22 binding: shifts melting point of recombinant human FGF22; recombinant FGF22 thermal shift, SYPRO orange fluorescence; percent of sucrose octasulfate shift, DMSO zero; activity (Tm shift, normalised), % at 9.99 µM; actives 1.5% (n = 340,000); AID 651658;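 active = mean Tm shift, scaled 0 neutral to 100 positive control, at about 1.3% or above, every replicate too, limit read from the data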
# FN deposition inh: fibronectin deposition inhibition; inhibition, % at 12.6 µM; actives 0.086% (n = 350,000); AID 743247; AH1F fibroblasts, Alexa488-fibronectin deposition fluorescence, overnight;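 active = mean inhibition across replicates of 30% or more, regardless of how many single replicates reach that level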;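 also: positive control wells lacked labelled fibronectin entirely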
#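 Schedule: 1 h cell adhesion before compound, then overnight fibronectin incubation; test system: AH1F fibroblast monolayer depositing Alexa488-labelled fibronectin into matrix; quantity: 10000 AH1F cells per well; probe or stimulus: fluorescent fibronectin at 24 nM final; signal: fluorescence, ex 485 nm, em 525 nm; evaluation: percent inhibition as loss of matrix-bound fibronectin fluorescence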
# Starred values were filed as active, the others as inactive; nt = not tested or not shown.
SMILES,AF4-AF9 inh,PDI inh,ARNT TACC3 PPI,ERp5 block,FGF22 binding,FN deposition inh
O=C(N/N=C/c1ccc(O)cc1)c1cccc(C(F)(F)F)c1,nt,5.2,3.9,nt,nt,-5.9
CC1=Nc2ccccc2/C1=C/c1c(N)n2c(S(=O)(=O)C(C)C)nsc2nc1=O,0.6,0.7,nt,4.2,nt,1.1
Cc1ccc(C=NNc2nc3c([nH]2)c(=O)n(C)c(=O)n3C)cc1,-2.0,-0.7,2.0,-6.1,43.9*,-6.8
O=C(NC[C@H]1CC[C@@H]2[C@@H](CN2Cc2ccccc2F)O1)C1CC1,-3.0,nt,nt,2.2,nt,nt
C/C(=N\NC(=O)C1CCCN(S(=O)(=O)c2ccccc2)C1)c1ccccn1 (centres undefined),nt,-16.9,53.0*,nt,nt,nt
O=C(O)CCCN1C(=O)/C(=C\c2ccc(-c3nc4ccccc4s3)o2)SC1=S,1.4,-0.7,-1.0,1.3,0.1,-1.9
CCOc1ccc(CCN2C(=O)C(=O)N([C@@H](CC(C)C)CN3CCC[C@@H]3CN3C(=O)C(=O)NC[C@@H]3Cc3ccccc3)C[C@@H]2Cc2ccc(O)cc2)cc1,3.8,53.8*,0.6,1.7,-0.2,5.4
S=C(Nc1ccc2nsnc2c1)N1CCCCC1,-15.3,-4.7,29.3*,-6.6,-0.1,-5.4
O=C(CC1Nc2ccccc2NC1=O)Nc1ccc2c(c1)OCO2 (centres undefined),1.4,-4.4,-3.8,0.8,-0.3,33.6*
O=C1CCCC2=C1C(c1ccccn1)Nc1ccc(C(=O)c3ccccc3)cc1N2 (centres undefined),-9.1,1.6,46.5*,-10.2,0.2,nt
Cc1ccc(S(=O)(=O)N(C)C[C@H]2Oc3c(NC(=O)Nc4ccc(F)cc4)cccc3C(=O)N([C@@H](C)CO)C[C@H]2C)cc1,2.6,nt,-4.5,-0.1,0.1,nt
C[C@@H]1CN([C@H](C)CO)C(=O)CCCn2cc(nn2)CO[C@@H]1CN(C)S(=O)(=O)c1ccc2c(c1)OCCCO2,-2.8,nt,-14.9,-2.5,1.0,6.0
O=C(Nc1nnc(-c2ccco2)o1)c1cccc2ccccc12,-9.0,3.2,16.9,5.6,0.5,-1.5
CC1(C)CC(=O)C(CC(=O)Nc2cc(C(F)(F)F)ccc2Cl)C(=O)C1,-1.4,7.2,-5.1,8.1,43.8*,3.4
Cc1ccc([N+](=O)[O-])cc1NC(=O)CN(C1CCCCC1)S(=O)(=O)c1ccc(Cl)cc1,nt,2.6,-2.8,nt,nt,nt
C=CCSc1nnc(NC(=O)COc2ccc3ccccc3c2)s1,-5.0,-6.3,-24.9,0.7,0.1,nt
C[C@H](CO)N1C[C@H](C)[C@H](CN(C)S(=O)(=O)c2cccs2)OCCCC[C@H](C)Oc2ccc(NS(=O)(=O)c3ccc(Cl)cc3)cc2C1=O,-3.1,nt,-11.8,-1.8,1.2*,-2.3
COC(=O)c1sccc1NC(=O)CSCCc1ccncc1,-1.7,-0.8,0.8,2.9,43.4*,-2.3
CCc1ccc(NC(=O)CSc2ccc(-c3ccco3)nn2)cc1,-0.9,1.6,-9.2,-3.4,43.1*,-4.4
C(=N\Nc1nc2ccccc2s1)/c1ccccn1,1.8,nt,nt,3.1,-0.3,20.2
COc1ccc(C[C@H]2CN3C(=NC[C@@H]3Cc3ccc(O)cc3)N2CCNC(=O)c2ccc(C)c(Br)c2)cc1,29.1*,11.8,16.9,1.7,-0.1,5.6
O=C(NCC[C@@H]1CC[C@@H](NC(=O)c2ccncc2)[C@H](CO)O1)Nc1ccc(Cl)cc1,14.6,nt,-14.3,4.9,0.1,-5.4
COc1ccc([N+](=O)[O-])cc1/C=N/NC(=O)Cc1ccccc1,-1.0,2.0,nt,-2.5,43.8*,4.0
Cc1ccc(S(=O)(=O)N(C)CCN(C)S(=O)(=O)c2ccc(C)cc2)cc1,4.5,2.0,-5.1,-1.4,43.2*,7.8
CCN(CC)C(=O)C1CCCN(c2ccccc2[N+](=O)[O-])C1 (centres undefined),-1.4,2.7,-4.7,2.8,43.0*,nt
SMILES,AF4-AF9 inh,PDI inh,ARNT TACC3 PPI,ERp5 block,FGF22 binding,FN deposition inh
COc1ccc(S(=O)(=O)N2CCCOC2CNC(=O)C(=O)NCc2ccco2)cc1C (centres undefined),0.2,-4.2,8.3,1.0,44.1*,8.8
CN1C(=O)c2cc(NC(=O)C3CCC3)ccc2OC[C@H]2O[C@H](CC(=O)NCCc3ccncc3)CC[C@H]21,0.7,nt,nt,2.7,0.2,-1.0
COc1ccc([N+](=O)[O-])cc1N1C(=O)c2cccnc2C1=O,4.4,2.3,49.7*,-3.7,-0.1,-7.3
CCc1ccc(NC(=O)CSc2nnc(-c3ccco3)o2)cc1,-0.1,3.4,-6.4,0.7,-0.1,31.4*
COC(=O)c1cn(C[C@H](Cc2ccccc2)NC(=O)c2ccccc2)nn1,-0.1,nt,nt,-3.1,-0.4,nt
O=C(/C=C/c1cccc(O)c1)c1cccnc1,2.2,2.0,0.4,-1.8,0.1,-0.6
Cc1cc(C)n(CC(=O)N/N=C/c2cc([N+](=O)[O-])ccc2O)n1,-4.4,-3.9,72.2*,2.2,-0.2,-5.9
Cc1ccc(NC(=O)C2CCCN(S(=O)(=O)c3cccnc3)C2)c(C)c1 (centres undefined),-0.3,-13.4,-2.0,2.5,44.2*,13.3
O=C(NCc1ccccc1)c1ncn(Cc2ccccc2)c1C(=O)NCc1ccccc1,-0.3,-0.4,-9.8,6.9,0.0,-0.2
COc1ccccc1-c1ccc([C@H]2[C@@H](CO)N(C(=O)NC3CCCC3)[C@H]2C#N)cc1,-1.4,nt,nt,0.7,nt,3.7
CS(=O)(=O)N1N=C(c2ccco2)CC1c1ccc(Br)cc1 (centres undefined),-5.8,7.7,-0.1,-8.0,43.5*,2.6
C[C@H](CO)N1C[C@H](C)[C@H](CN(C)C(=O)Nc2ccc(F)cc2)OCCCC[C@H](C)Oc2ccc(NS(=O)(=O)c3ccc(Cl)cc3)cc2C1=O,-5.5,nt,-6.0,2.8,nt,-2.7
O=C(Nc1ccccc1)n1cc(-c2ccccn2)c(N2CCOCC2)n1,-8.5,-0.2,nt,0.1,44.1*,-2.5
C[C@H]1CN([C@@H](C)CO)C(=O)c2cc(C#CC3CCCCC3)cnc2O[C@H]1CN(C)S(=O)(=O)c1ccc(F)cc1,0.7,nt,-4.7,2.3,0.0,5.2
O=C1CCCC2=C1C(c1ccco1)Nc1ccc(C(=O)c3ccccc3)cc1N2 (centres undefined),nt,1.5,nt,nt,nt,nt
O=C(c1ccccn1)N1CCN(S(=O)(=O)c2ccccc2)CC1,-0.9,-4.2,-4.8,5.0,43.2*,-4.8
Cc1nnc(SCC(=O)NC(=O)Nc2ccc3c(c2)OCCO3)s1,-1.0,1.3,nt,0.3,43.4*,-15.3
CN1C(=O)c2cc(NC(=O)NC3CCCC3)ccc2OC[C@H]2O[C@H](CC(=O)NCC3CC3)CC[C@H]21,-1.6,nt,-7.6,-2.2,0.6,-0.2
